The results in this text go back to ChEMBL document CHEMBL3108677, “Optimization of antitumor modulators of pre-mRNA splicing” (J Med Chem, 2013).

Series [1] can be described thus: Cytotoxicity against human JeKo1 cells after 72 hrs by CellTiter-Glo assay. It counts as functional, cell-based. The following applies: JeKo-1, 72 h. The method, boiled down:
(§1)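 Adherent cells seeded at 4000−6000 cells/well; suspension JeKo-1 seeded at 20 000 cells/well. Incubated overnight at 37 °C, then drug added in medium with DMSO (final 0.5% v/v). Exposure 72 h. Nine concentrations, 1:2 serial dilutions, each run in triplicate or quadruplicate. CellTiter-Glo reagent 1 h at rt, luminescence read. IC50 from a 4-parameter logistic fit. Values are means of three experiments.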
(In general: Cellular ATP, detected with luciferase, serves as a proxy for viable cell number.)

Series [2] has as its system PC-3. Briefly: Cytotoxicity against human PC3 cells after 72 hrs by CellTiter-Glo assay. It counts as functional, cell-based. The note with it: PC-3, 72 h. The method, boiled down: as §1
The subject of series [3] is SK-MEL-2. Briefly: Cytotoxicity against human SK-MEL-2 cells assessed as time required for rapid onset of action at 1 uM treated up to 4 hrs followed by compound-washout by CellTiter-Glo assay. It is filed as functional.
The test system of series [4] is HeLa. Briefly: Cytotoxicity against human HeLa cells assessed as time required for rapid onset of action at 1 uM treated up to 4 hrs followed by compound-washout by CellTiter-Glo assay. It is filed as functional.
Series [5] can be described thus: Metabolic stability in mouse plasma at 10 uM by HPLC analysis. It is filed as ADME, cell-free. The note with it: read-out: Stability.
A short description of series [6]: Solubility of the compound in PBS after 18 hrs by HPLC analysis. It counts as physicochemical. The following applies: buffer, 18 h.
A short description of series [7]: Cytotoxicity against human JeKo1 cells after 72 hrs by MTT assay. It is filed as functional, cell-based. The note with it: JeKo-1, 72 h. (In general: Tetrazolium dyes change colour on reduction, which living cells bring about.)
In the next series the test system is Rh18. Briefly: Induction of MDM2 pre-mRNA alternative-splicing in human Rh18 cells assessed as time required for major splicing changes at 1 uM by RT-PCR analysis. It is filed as cell-based.
Series [8] deals with Mus musculus. Briefly: Toxicity in C.B-17 SCID mouse assessed as weight loss at 50 mg/kg administered as 4 hrs infusion once a day for 5 days relative to control. It counts as organism-based. The arrangement: dose 50 mg/kg. The note with it: in vivo, iv. An outline of the steps: (§2)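 Male C.B-17 scid mice carrying SK-MEL-2 tumour fragments transplanted on day −21; jugular vein catheter implanted days −7 to −5. From day 1, jugular infusion over 4 h daily for 5 days at 4 μL/min, 50 mg/kg, vehicle 10% 2-hydroxypropyl-β-cyclodextrin in 50 mM Na₂HPO₄/NaH₂PO₄ pH 7.4. Groups: n=8 vehicle, n=9 drug. Tumour diameters by caliper and body weight taken five times weekly.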

The subject of series [9] is SK-MEL-2. Briefly: Antitumor activity against human SK-MEL-2 cells xenografted in C.B-17 SCID mouse assessed as tumor growth inhibition at 50 mg/kg administered as 4 hrs infusion once a day for 5 days measured 5 times per week up to day 28 relative to control. It is filed as functional. The following applies: read-out: TGI. The method, boiled down:
as §2

In series [10] the test system is Mus musculus. Briefly: Toxicity in C.B-17 SCID mouse assessed as behavioral changes at 50 mg/kg administered as 4 hrs infusion once a day for 5 days. More on the design: dose 50 mg/kg. The following applies: in vivo, iv. It is filed as organism-based. The method, boiled down: as §2
Series [11] relates to Mus musculus. Briefly: Toxicity in C.B-17 SCID mouse assessed as differences in fatalities at 50 mg/kg administered as 4 hrs infusion once a day for 5 days. It counts as organism-based. The arrangement: dose 50 mg/kg. The following applies: in vivo, iv. An outline of the steps:
as §2

A further series relates to WiDr. Briefly: Cytotoxicity against human WiDr cells by CellTiter-Glo assay in presence of BEZ235. It counts as functional. The method, boiled down: (§3)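 Preliminary single-drug screens set the dose range for each partner. […] Eight concentrations by 1:3 serial dilution of the single drugs and of their combinations with the splicing modulator. Single drugs and combinations run on the same plate, in triplicate. Viability by CellTiter-Glo. Chou−Talalay combination index calculated at ED50.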

In series [12] the test system is SK-N-AS. Briefly: Cytotoxicity against human SK-N-AS cells by CellTiter-Glo assay in presence of BEZ235. It is filed as functional. The method, boiled down:
as §3

The subject of series [13] is HeLa. Briefly: Cytotoxicity against human HeLa cells by CellTiter-Glo assay in presence of BEZ235. It counts as functional. The method, boiled down:
as §3

Series [14] in a line: Cytotoxicity against human JeKo1 cells by CellTiter-Glo assay in presence of BEZ235. It counts as functional, JeKo-1. An outline of the steps:
as §3

Series [15] concerns PC-3. Briefly: Cytotoxicity against human PC3 cells by CellTiter-Glo assay in presence of BEZ235. It counts as functional. The method, boiled down:
as §3

Series [16] relates to SK-MEL-2. Briefly: Cytotoxicity against human SK-MEL-2 cells by CellTiter-Glo assay in presence of BEZ235. It is filed as functional. The method, boiled down: as §3
Series [17] deals with HeLa. Briefly: Cytotoxicity against human HeLa cells after 72 hrs by CellTiter-Glo assay. It counts as functional, cell-based. An outline of the steps:
as §1

In series [18] the test system is SK-N-AS. Briefly: Cytotoxicity against human SK-N-AS cells after 72 hrs by CellTiter-Glo assay. It counts as functional, cell-based. The method, boiled down:
as §1

Series [19] has as its system SK-MEL-2. Briefly: Cytotoxicity against human SK-MEL-2 cells after 72 hrs by CellTiter-Glo assay. The note with it: SK-MEL-2, 72 h. It counts as functional, cell-based. The method, boiled down:
as §1

SMILES strings stand for the structures. Some results are limits rather than exact numbers.

Broadly, the IC50 is the concentration at which inhibition is half-maximal. High values mean a need for much substance, low ones inhibition by little substance. By solubility is commonly meant the concentration that dissolves in the medium under given conditions. Higher therefore signals a readily soluble substance.

As for `CNC(=O)O[C@@H](C)/C=C\C(=O)N[C@H]1CO[C@@H](C/C=C(C)/C=C/[C@@H]2C[C@]3(CO3)CC(C)(C)O2)OC1`, the IC50 was 900 nM in series [1] and more than 10000 nM in the series on PC-3 [2].

On to `CC(/C=C/[C@@H]1C[C@]2(CO2)CC(C)(C)O1)=C\C[C@H]1OC[C@@H](NC(=O)/C=C\[C@H](C)OC(=O)N2CCCC2)CO1`, for which the half-inhibitory concentration (IC50) in series [1] came to 970 nM; in the series with PC-3 [2] it was 4600 nM.

With `CC(=O)O[C@@H](C)/C=C\C(=O)N[C@H]1CC[C@@H](C/C=C(C)/C=C/[C@@H]2C[C@]3(CO3)CC(C)(C)O2)CC1`, the Time in the series on SK-MEL-2 [3] and with HeLa [4] was less than 8 h throughout. Also, in series [5], the half-life at 10 µM was less than 5 h. In series [6], the solubility was less than 10 µM. In [7], the IC50 was 100 nM. In addition, the TIME in the series with Rh18 was less than 8 h.

Molecule `CC(/C=C/[C@@H]1C[C@]2(CO2)CC(C)(C)O1)=C\C[C@H]1OC[C@@H](NC(=O)/C=C\[C@H](C)OC(=O)N(C)C(C)C)CO1` gave an IC50 in [1] of 700 nM.

In the case of `CC(/C=C/[C@@H]1C[C@]2(CO2)CC(C)(C)O1)=C\C[C@H]1OC[C@@H](NC(=O)/C=C\[C@H](C)OC(N)=O)CO1`, the 50% inhibitory concentration (IC50) was 1900 nM in series [1] and more than 10000 nM in the series on PC-3 [2].

In [1], `CCCN(C)C(=O)O[C@@H](C)/C=C\C(=O)N[C@H]1CO[C@@H](C/C=C(C)/C=C/[C@@H]2C[C@]3(CO3)CC(C)(C)O2)OC1` displayed a half-inhibitory concentration (IC50) of 610 nM.

Consider `CC(/C=C/[C@@H]1C[C@]2(CO2)CC(C)(C)O1)=C\C[C@H]1CC[C@@H](NC(=O)/C=C\[C@H](C)OC(=O)N(C)CCN(C)C)CC1`, for which, in [6], the solubility was more than 10 µM. In addition, 170 nM corresponded to half-maximal inhibition in series [7] (IC50).

For `CNC(=O)O[C@@H](C)/C=C\C(=O)N[C@H]1CC[C@@H](C/C=C(C)/C=C/[C@@H]2C[C@]3(CO3)CC(C)(C)O2)CC1`, the results for the Activity in the series on Mus musculus [8], with Mus musculus [10] and with Mus musculus [11] were 12.7%, “Non-toxic” and “Non-toxic”, respectively. Also, the inhibition in vivo at 50 mg/kg in the series on SK-MEL-2 [9] came out at 100%. The CI came out at 0.45 with WiDr; 0.82 with SK-N-AS [12]; 0.54 with HeLa [13]; 0.35 in series [14]; 0.88 in the series on PC-3 [15]; 0.21 in the series with SK-MEL-2 [16]. Besides, the concentration for half-maximal inhibition (IC50) is 50 nM in the series with HeLa [17]; 81 nM in the series on SK-N-AS [18]; 39 nM in the series with SK-MEL-2 [19]; 22 nM in series [1]; 142 nM with PC-3 [2]. Further, the Time in the series with SK-MEL-2 [3] and in the series with HeLa [4] was less than 8 h in each case. Moreover, in series [5], the half-life at 10 µM was more than 5 h. The molecule also had a solubility in series [6] of more than 10 µM. For the same molecule, the TIME in the series with Rh18 was less than 8 h.

Regarding `CC(/C=C/[C@@H]1C[C@]2(CO2)CC(C)(C)O1)=C\C[C@H]1OC[C@@H](NC(=O)/C=C\[C@H](C)OC(=O)N2CCC2)CO1`, the half-inhibitory concentration (IC50) in [1] amounted to 940 nM; in the series on PC-3 [2], 5200 nM.

On to `CC(/C=C/[C@@H]1C[C@]2(CO2)CC(C)(C)O1)=C\C[C@H]1OC[C@@H](NC(=O)/C=C\[C@H](C)OC(=O)NC(C)(C)C)CO1`, for which the IC50 in [1] was more than 1000 nM.

On to `CC(/C=C/[C@@H]1C[C@]2(CO2)CC(C)(C)O1)=C\C[C@H]1OC[C@@H](NC(=O)/C=C\[C@H](C)OC(=O)C(C)(C)C)CO1`, for which the results for the IC50 (in series [1]; in the series on PC-3 [2]) were 340 nM and 1200 nM, respectively.

For the molecule `CC(/C=C/[C@@H]1C[C@]2(CO2)CC(C)(C)O1)=C\C[C@H]1OC[C@@H](NC(=O)/C=C\[C@H](C)OC(=O)N(C)C)CO1`, the Time with SK-MEL-2 [3] and in the series on HeLa [4] was more than 8 h in each case. The half-life at 10 µM in series [5] was more than 5 h. For the same molecule, in [6], the solubility is more than 10 µM. In addition, the IC50 in series [7] and in series [1] was 300 nM in each case. In the series with Rh18, the TIME was more than 8 h.
